Measured values taken from the array DNA melting data of Ke et al. (doi:10.1101/2024.01.08.574731).

Assays:
[1] = folding enthalpy; higher = less favourable; fluorescence melt of hairpins on a sequencing array, two-state fit; conditions: sodium 0.088 M
Method in brief: (§1)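 With Cy3 and quencher oligos annealed, library hairpins on a sequenced MiSeq flow cell were imaged for Cy3 fluorescence in 50 mM Na-HEPES pH 8.0, 25 mM NaCl, in 2.5 °C steps up to 60 °C. Melting temperature and folding enthalpy were derived from bootstrapped two-state fits of signals normalised to pre-quench Cy3 and to control constructs. Four replicates were combined by inverse variance, with fitted temperatures raised by 9.35 °C to match UV melts.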

[2] = melting temperature; fluorescence melt of hairpins on a sequencing array, two-state fit, raised by 9.35 °C to match UV melts; conditions: sodium 0.088 M
Method in brief: as §1

Sequence	folding enthalpy [1]	Tm [2]
GCGGAAACCCGC ((((....))))	-20.9 kcal/mol	50.2 °C
GTTGGCTCGAAAGAGAAC (((..(((....))))))	-17.1 kcal/mol	34.9 °C
GCATTCGAAAGAAAGTGC ((((((....)))..)))	-12.4 kcal/mol	30.4 °C
GTGATGGGAAACCATTAC ((.((((....)))).))	-31.1 kcal/mol	43.5 °C
GACCCACGAAAGTGGTC (((.(((....))))))	-13.3 kcal/mol	51.5 °C
GGGCATCGAAAGATCCCC (((.(((....))).)))	-19.4 kcal/mol	48.9 °C
GGGACTGGAAACAGTTCC ((.((((....)))).))	-36.1 kcal/mol	51.4 °C
GCGGTACTCCGC ((((....))))	-23.3 kcal/mol	64.1 °C
GCACGGCGAAAGCGGGGC ((.(.((....)).).))	-31.5 kcal/mol	64.9 °C
GCTTCGCGAAAGCAACGC ((.(.((....)).).))	-10 kcal/mol	29.2 °C
GGGGCCGAAAGGCGGCCC ((((((....)))..)))	-15.1 kcal/mol	68.2 °C
ACTGAGAAATCAGT (((((....)))))	-19.8 kcal/mol	34.8 °C
GTGCGTGGAAACATGCAC ((((.((....)).))))	-48.5 kcal/mol	58.4 °C
GATCTGGCCACAGATC ((((((....))))))	-39.6 kcal/mol	59.8 °C
GCCAAGCGAAAGCTCGGC (((.(((....))).)))	-38.9 kcal/mol	57.4 °C
GTCGCGCCGAAAGGCGAC (((..(((....))))))	-7.69 kcal/mol	43 °C
GCTCACGGAAACATGAGC (((((.(....).)))))	-34.6 kcal/mol	44.9 °C
GAATTCGCGAAAGCGTTC (((..(((....))))))	-6.23 kcal/mol	19.9 °C
GCCTCGCGAAAGCGCTGC ((..(((....)))..))	-10.4 kcal/mol	38.5 °C
GTATCGGGAAACTGATGC (.(((.(....).))).)	-29.6 kcal/mol	33.1 °C
GAGTAGGGAAACCTATTC ((.((((....)))).))	-25.5 kcal/mol	32.5 °C
GCCCGGCGAAAGCAAGGC (((..((....))..)))	-18.6 kcal/mol	59 °C
GCTGCGTCGAAAGACAGC (((..(((....))))))	-14.5 kcal/mol	47.1 °C

Sequence	folding enthalpy [1]	Tm [2]
GTCAGTGGAAACACTGAC (((((((....)))))))	-47.6 kcal/mol	64.5 °C
GATTGTGCGAAAGCAATC (((..(((....))))))	-12.8 kcal/mol	34 °C
GATCAGGCTTCTGATC ((((((....))))))	-37.1 kcal/mol	50.3 °C
GATCCAGGCTTGGATC ((((((....))))))	-43.8 kcal/mol	54.8 °C
GGCGAACCGAAAGGTGCC (((..(((....))))))	-28.3 kcal/mol	53.7 °C
GGGCGCGAAAGCGAGCCC ((((((....)))..)))	-16.7 kcal/mol	66.2 °C
GCTTGGCGAAAGCGAGGC ((.(.((....)).).))	-15.3 kcal/mol	43.3 °C
GCTGGGCGAAAGCGTAGC (((..((....))..)))	-22.5 kcal/mol	52.1 °C
GATCGTAGTCACGATC ((((((....))))))	-36.1 kcal/mol	54.1 °C
GATCATGATAATGATC ((((((....))))))	-48.7 kcal/mol	55.4 °C
GTCGCGCGAAAGCGGAC (((.(((....))))))	-15.4 kcal/mol	56.5 °C
GTATTGACGAAAGTCTAC (((..(((....))))))	-8.47 kcal/mol	25.1 °C
GCAGGACGAAAGTCTGC (((.(((....))))))	-31.7 kcal/mol	58.4 °C
GCACTGGGAAACCAATGC (((.(((....))).)))	-30.1 kcal/mol	40.3 °C
GGTCCCGAAAGGGTCACC ((((((....)))..)))	-12.2 kcal/mol	39.4 °C
GATCAATAGATTGATC ((((((....))))))	-31 kcal/mol	42.5 °C
GATCTATGATAGATC ((((((...))))))	-25.2 kcal/mol	37.3 °C
GATGCGGGAAACCGCGTC ((.((((....)))).))	-19.2 kcal/mol	59.9 °C
GACCAGGCGAAAGCCGTC (((..(((....))))))	-7.64 kcal/mol	36.2 °C
GTTATGCCGAAAGGCAAC (((..(((....))))))	-7.54 kcal/mol	33 °C
GATCCTGTCCAGGATC ((((((....))))))	-48.3 kcal/mol	58.1 °C
GATCTAGGCCTAGATC ((((((....))))))	-56 kcal/mol	52.4 °C
GAGGCGGGAAACCACCTC ((((.((....)).))))	-36.9 kcal/mol	49.1 °C

Sequence	folding enthalpy [1]	Tm [2]
GTCCTACGAAAGTAGAC (((.(((....))))))	-18.1 kcal/mol	39.6 °C
GCGGTCACGAAAGTGCGC (((..(((....))))))	-29.4 kcal/mol	52.1 °C
GCAGCGCGAAAGCATTGC (((..((....))..)))	-14 kcal/mol	40.9 °C
GTGTCTGGAAACAGATAC ((.((((....)))).))	-37.9 kcal/mol	46.1 °C
GGAAATTCGAAAGAATCC (((..(((....))))))	-9.79 kcal/mol	26 °C
GGTGGGGGAAACCCCGTC (..((((....))))..)	-12 kcal/mol	38.2 °C
GCGAAGACGAAAGTCCGC (((..(((....))))))	-31.9 kcal/mol	52.4 °C
GTTGTGGGAAACTACGAC ((.((.(....).)).))	-14.3 kcal/mol	33.8 °C
GATCAATCATTGATC ((((((...))))))	-27.1 kcal/mol	42 °C
GGGTTGCGAAAGCATCCC (((.(((....))).)))	-34.1 kcal/mol	59.1 °C
GATCCGCGGACGGATC ((((((....))))))	-37.5 kcal/mol	56.2 °C
GATGCAGGAAACTGCATC (((((((....)))))))	-43.6 kcal/mol	64.7 °C
GCGATGCGAAAGCAGTGC ((..(((....)))..))	-22.7 kcal/mol	58.3 °C
GACCAACGAAAGTTGTC (((.(((....))))))	-14.5 kcal/mol	40.8 °C
GTCCCCGAAAGGGGAGAC ((((((....)))..)))	-8.25 kcal/mol	54.2 °C
GATCAAGCCGTTGATC ((((((....))))))	-29.4 kcal/mol	46.5 °C
GTCGGCCGAAAGGCGGAC (((.(((....))).)))	-27.5 kcal/mol	67.8 °C
GAGACCGGAAACGATCTC ((((.((....)).))))	-31.9 kcal/mol	42 °C
GGCCATTCGAAAGAAGCC (((..(((....))))))	-19.9 kcal/mol	33.1 °C
GTGTAGGGAAACCTACGC (.(((((....))))).)	-17.9 kcal/mol	50 °C
GGATTCGGAAACGGATTC (.((.((....)).)).)	-16.7 kcal/mol	32.3 °C
GCACTTCGAAAGAAATGC (((.(((....))).)))	-31.3 kcal/mol	42.3 °C
GCAGTGCGAAAGCTCCGC ((.(.((....)).).))	-11.9 kcal/mol	47.9 °C

Sequence	folding enthalpy [1]	Tm [2]
GACAACGAAAGTTAAGTC ((((((....)))..)))	-14.7 kcal/mol	33.2 °C
GGATTACGAAAGTATCC (((.(((....))))))	-22.2 kcal/mol	42.3 °C
CGTACGGAAACGTGTACG ((((((....)))..)))	-25.2 kcal/mol	41.5 °C
GCGTCGCGAAAGCCAAGC ((.(.((....)).).))	-20.1 kcal/mol	48.1 °C
CGAACGGAAACGTTCTCG ((((((....)))..)))	-11.2 kcal/mol	36.8 °C
GAGGACGAAAGTCGCCTC ((((((....)))..)))	-14.9 kcal/mol	38.9 °C
GATCCTTATGAGGATC ((((((....))))))	-37.1 kcal/mol	53.3 °C
GCCTGCGGAAACACAGGC (((((.(....).)))))	-40.8 kcal/mol	52.4 °C
GAGCTCCGAAAGGACCTC (((.(((....))).)))	-20.2 kcal/mol	38.1 °C
GCATTGCGAAAGCACCGC ((..(((....)))..))	-10.7 kcal/mol	34.5 °C
GATCGTTCTGACGATC ((((((....))))))	-44.4 kcal/mol	55.5 °C
GACTTCGGAAACGAAGCC (.(((((....))))).)	-15 kcal/mol	45.6 °C
GATCGAAGCGTCGATC ((((((....))))))	-39.9 kcal/mol	51.1 °C
GCAACTCGAAAGAGGTGC (((.(((....))).)))	-40.6 kcal/mol	65.5 °C
GAAGCACGAAAGTGTTC (((.(((....))))))	-13.4 kcal/mol	36.1 °C
GATCAGCTGTCTGATC ((((((....))))))	-38.9 kcal/mol	50.3 °C
GGTCCTGGAAACGGGATC (.(((.(....).))).)	-28.5 kcal/mol	38.4 °C
GAGTGAGGAAACTTACTC ((((.((....)).))))	-28 kcal/mol	38.1 °C
ATGGTGAAAACCAT (((((....)))))	-21.6 kcal/mol	47.1 °C
GATCTTTCCGAAGATC ((((((....))))))	-33.1 kcal/mol	46.4 °C
CGAGCCGGAAACGGTTCG (((.(((....))).)))	-40.1 kcal/mol	56 °C
CGTCCCGGAAACGGACG (((.(((....))))))	-27.7 kcal/mol	53.2 °C
GCATGGCGAAAGCGAGGC ((.(.((....)).).))	-19 kcal/mol	47.3 °C
